Screens (PubChem BioAssay)
DENV2 CPE rescue – inhibitors of DENV2 cytopathic effect, primary screen, cell-based, plate reader, single concentration. DENV2-infected cells, cytopathic effect rescue. CPE inhibition, % at 9.99 µM. 1.7% of 350,000 active; in the data active means CPE inhibition above about 20%, passing the limit was not always enough; inconclusive means no clear call, values can overlap the other calls; tested in BHK-21 cells;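 further: 0% = median of neutral control wells and 100% = median of positive control wells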
E-sel inducer – E-selectin induction in HUVECs, primary screen, imaging, HUVEC, immunofluorescence imaging, single point; AID 686992, 2013; activation, % at 7.58 µM; normalized: neutral wells 0, TNF-alpha wells 100; P16581; 0.37% of 260,000 active;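 active means mean E-selectin-positive cell signal at least 10% of the positive control, reached in at least 60% of replicates, without over 20% cell loss; inconclusive means no rule given, readout overlaps actives, possibly toxicity-flagged; inactive means the rest, including those meeting only one limit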
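System: HUVEC / Compound: single concentration / Signal: immunofluorescence imaging / Read-out: percent E-selectin-positive cells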
SIRT5 inh – SIRT5 desuccinylase inhibitors, primary screen, biochemical, fluorescence imaging, single point, set 5; NAD-dependent protein deacylase sirtuin-5, mitochondrial (Homo sapiens), Q9NXA8; Purified SirT5, succinyl-peptide AMC, trypsin-coupled fluorescence; AID 652115, 2013; inhibition, % at 15 µM; 1.1% of 330,000 active; in the data active means inhibition above about 15%; inconclusive means no clear call, values can overlap the other calls
Target sequence (Q9NXA8 whole entry, looked up): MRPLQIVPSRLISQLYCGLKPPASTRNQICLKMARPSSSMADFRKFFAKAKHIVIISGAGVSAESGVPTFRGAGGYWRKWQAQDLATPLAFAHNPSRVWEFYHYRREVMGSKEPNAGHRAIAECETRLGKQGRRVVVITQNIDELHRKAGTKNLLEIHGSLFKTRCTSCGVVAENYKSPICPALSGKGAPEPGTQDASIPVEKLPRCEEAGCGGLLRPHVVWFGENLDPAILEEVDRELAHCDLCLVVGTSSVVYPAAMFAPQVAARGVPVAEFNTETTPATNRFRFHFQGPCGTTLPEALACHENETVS
* = called active by the depositor; ? = inconclusive; nt = no result given; ! = a repeat was not active. In the library only some 2.9% were active in any assay of this set; here they are far more common.

SMILES	DENV2 CPE rescue	E-sel inducer	SIRT5 inh
CC=Cc1ccc2n(c1=O)C[C@H]1[C@H](CO)[C@@H](C(=O)NCCC)N(Cc3cocn3)[C@@H]21 (mixture of isomers)	78.4*	-0.2	-1.3
CN(C)C(=O)c1cccc(-c2ccc3c(c2)[C@@H]2[C@@H](CCN2C(=O)c2cccc(F)c2)[C@H](CO)N3C)c1	39.0*	0.2	0.4
O=S(=O)(c1ccccc1)N1CCCCN2[C@H](CO)[C@H](c3ccc(-c4ccccc4F)cc3)[C@H]2C1	1.3	0.2	1.5
Cc1cc(C)cc(OCCNC(=O)c2cc(S(=O)(=O)N3CCOCC3)ccc2F)c1	2.0	0.5	17.4*
O=C(COC(=O)CC1CC2CCC1C2)NCc1ccc(Cl)cc1 (centres undefined)	-4.7	-0.1	nt
Oc1c(C=C2N=c3ccccc3=N2)sc(=S)n1-c1ccccc1	-1.7	3.3	-6.9
CCN1[C@@H]2Cn3c(ccc(C4=CCCCC4)c3=O)[C@H]1[C@@H](C(=O)NCc1ccccn1)[C@@H]2CO	-2.5	-0.1	-22.0
Cc1ccc(S(=O)(=O)Nc2ccc3c(c2)CC(=O)N([C@H](C)CO)C[C@H](C)[C@H](CN(C)C(=O)NC2CCCCC2)O3)cc1	7.8	0.2	-1.3
C[C@H](CO)N1C[C@H](C)[C@@H](CN(C)S(=O)(=O)c2ccccc2)Oc2ccc(NC(=O)C3CCCCC3)cc2CC1=O	-9.6	0.7	1.3
O=C(Nc1ccccc1F)N1C[C@@H]2N[C@H](C1)C2c1ccc(/C=C/c2ccccc2)cc1 (some centres undefined)	0.7	-0.1	26.9*
CCc1ccc(N(C(=O)c2csnn2)C(C(=O)NC(C)(C)C)c2ccccn2)cc1 (centres undefined)	nt	4.2	nt
CC12CCC(C(=O)N(CC(=O)O)C1=O)C2(C)C (centres undefined)	1.5	nt	-3.3
C[C@@H]1CN([C@H](C)CO)C(=O)Cc2cc(NC(=O)c3ccncc3)ccc2O[C@H]1CN(C)Cc1ccc(Cl)c(Cl)c1	5.2	8.1	0.5
CSc1ccccc1NC(=O)COC(=O)CCc1ccccc1	-0.5	0.0	-4.3
COc1ccc(S(=O)(=O)N(C)C[C@@H]2OCCCC[C@@H](C)Oc3ccc(NS(=O)(=O)c4ccc(Cl)cc4)cc3C(=O)N([C@@H](C)CO)C[C@@H]2C)cc1	18.0	0.0	3.4
O=C(NCC(=O)N1CCN(C(=O)c2ccccc2)CC1)c1ccccc1	8.5	-0.4	-3.6
C/C=C/c1ccc([C@@H]2[C@@H](CO)N3CCCCN(C(=O)Nc4ccc(OC)cc4)C[C@@H]23)cc1	-6.9	-0.4	1.3
Cc1onc(C(=O)Nc2c(C)n(C)n(-c3ccccc3)c2=O)c1[N+](=O)[O-]	-2.8	0.9	-2.7
COc1ccc(S(=O)(=O)Nc2ccc3c(c2)C(=O)N([C@H](C)CO)C[C@@H](C)[C@@H](CN(C)S(=O)(=O)c2ccc(Cl)cc2)OCCCC[C@@H](C)O3)cc1	9.0	0.3	11.0
C[C@@H]1CN([C@@H](C)CO)C(=O)c2cc(NC(=O)Nc3ccc(F)cc3)ccc2O[C@@H](C)CCCCO[C@H]1CN(C)Cc1ccc2c(c1)OCO2	22.0*	0.0	-3.5
NC(=O)C1CCN(C(=O)C2CC(=O)N(c3ccc4c(c3)OCCO4)C2)CC1 (centres undefined)	24.3*	2.8	-2.4
CCN(CCO)C(=S)Nc1cc(S(=O)(=O)N(C)C)ccc1C	2.6	6.6	0.3
COc1ccc(S(=O)(=O)Nc2ccc3c(c2)C(=O)N([C@@H](C)CO)C[C@@H](C)[C@@H](CN(C)S(=O)(=O)c2ccc(Cl)cc2)OCCCC[C@@H](C)O3)cc1	13.5	-0.2	15.2*
CC(C)(C)c1ccc(C(=O)N2CCN(S(=O)(=O)c3ccc(Br)s3)CC2)cc1	3.5	nt	-2.4
CCCCN(C)C(=O)c1ccc(CS(=O)(=O)c2ccccc2C)o1	1.2	nt	nt
SMILES	DENV2 CPE rescue	E-sel inducer	SIRT5 inh
Cc1noc(C)c1S(=O)(=O)Nc1cccc2c1O[C@@H](CN(C)C(=O)Nc1ccc(F)cc1)[C@@H](C)CN([C@H](C)CO)C2=O	-11.5	-0.1	6.9
C[C@H](CO)N1C[C@H](C)[C@@H](CN(C)Cc2ccc(C(=O)Nc3ccccc3N)cc2)Oc2ccc(NS(=O)(=O)c3ccc(Cl)cc3)cc2CC1=O	-0.9	2.6	-2.0
CC(=O)Nc1nc2ccccc2n1Cc1ccccc1	1.4	nt	0.5
CC(=O)N1CCN(C(=O)CNc2cc(C(F)(F)F)ccc2OCC(F)(F)F)CC1	nt	nt	0.5
COc1ccc(CN(C)C[C@H]2OCCCC[C@H](C)Oc3ccc(NS(=O)(=O)c4cn(C)cn4)cc3C(=O)N([C@H](C)CO)C[C@@H]2C)cc1	-6.5	0.2	-0.2
Cc1ccc(S(=O)(=O)N(C)C[C@H]2Oc3c(NC(=O)Nc4ccc5c(c4)OCO5)cccc3C(=O)N([C@@H](C)CO)C[C@H]2C)cc1	0.6	0.0	15.5*
Cn1c(C(=O)O)cc2c(=O)n3ccccc3nc21	-3.1	1.8	-42.9
C[C@@H]1CN([C@H](C)CO)C(=O)Cc2cc(NC(=O)Nc3ccccc3)ccc2O[C@H]1CN(C)S(=O)(=O)c1cn(C)cn1	61.7*	0.2	-6.2
O=C(NCCS(=O)(=O)N1CCN(c2ccccc2F)CC1)c1cccc(Br)c1	0.2	0.1	-0.5
COc1ccccc1NNC(=O)c1cc(C(C)(C)C)nn1Cc1ccccc1	-0.3	nt	5.8
Cc1ccc(S(=O)(=O)NCC[C@H]2CC[C@H](NC(=O)C3CCOCC3)[C@@H](CO)O2)cc1	6.0	-0.3	-0.2
Cc1c(CC(=O)O)c(=O)oc2cc3occ(-c4ccccc4)c3cc12	-1.9	-0.1	-2.2
Cc1ccccc1C(=O)N1CCc2cc(-c3csc(NC(=O)CN4CCCC4)n3)ccc21	3.6	nt	-3.1
COc1ccc(NC(=O)c2cc(C3CC3)nc3c2cnn3C(C)C)cc1OC	2.1	-2.5	16.2*
C[C@@H]1CN([C@H](C)CO)C(=O)CCCn2nncc2CO[C@@H]1CN(C)S(=O)(=O)c1ccc(Oc2ccccc2)cc1	-12.7	-0.2	0.8
COc1cc(C)nc(N2CCC(C(=O)NCC3CCCO3)CC2)n1 (centres undefined)	43.6*	nt	-2.6
CN1c2ccc(C3=CCCCC3)cc2[C@H]2[C@H](CCN2C(=O)C2CCCCC2)[C@@H]1CO	-5.8	1.1	9.1
CO[C@@H](CN(C)Cc1cc(F)ccc1F)[C@H](C)CN([C@@H](C)CO)S(=O)(=O)c1ccc(F)cc1	2.8	0.0	nt
CCC(=O)N1CCCCN2[C@@H](CO)[C@@H](c3ccc(C#Cc4cccnc4)cc3)[C@@H]2C1	22.6*	-0.4	5.6
COCCN(C(=O)COC(=O)c1cc(C)oc1C)c1c(N)n(Cc2ccccc2)c(=O)[nH]c1=O	0.7	nt	-1.5
CCC(=O)N1C[C@H](C)[C@H](OC)CN(C)C(=O)c2cc(NC(=O)NC3CCCC3)ccc2OC[C@@H]1C	38.9*	0.1	-1.5
